# The source made the active and inactive calls. The rule behind the calls is not given here.
# Tested on: SH-SY5Y
# Experiment: Neuroprotective activity against NMDA-induced cell death in human SH-SY5Y cells at 0.1 to 0.5 uM incubated for 24 hrs by MTT assay relative to control
# Assay type: functional
# Settings: not given
row,SMILES,Activity [%]
1,O=C(O)C(=O)O.c1ccc(CN2CCN(CC3COC4(CCCCC4)O3)CC2)cc1 (configuration not stated),>85
2,O=C(O)C(=O)O.c1ccc(CC2CCN(CC3CSC4(CCCCC4)S3)CC2)cc1 (configuration not stated),>85
3,O=C(O)C(=O)O.O=C(O)C(=O)O.c1ccc(CN2CCN(CC3CSCS3)CC2)cc1 (configuration not stated),>85

# Tested on: SH-SY5Y
# Experiment: Neuroprotective activity against rotenone-induced cell death in human SH-SY5Y cells at 5 uM in presence of PB212 incubated for 24 hrs by MTT assay
# Assay type: functional, cell-based
# Settings: not given
# Procedure, shortened: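 SH-SY5Y cells receive rotenone 25 μM plus the S1R antagonist PB212 (5 μM) and compound at 1.0 or 5.0 μM. Output is % cell viability, mean ± SD of three independent experiments.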
row,SMILES,Activity
1,O=C(O)C(=O)O.c1ccc(CN2CCN(CC3CSC4(CCCCC4)O3)CC2)cc1 (configuration not stated),inactive
2,O=C(O)C(=O)O.c1ccc(CN2CCN(CC3COC4(CCCCC4)O3)CC2)cc1 (configuration not stated),inactive
3,O=C(O)C(=O)O.c1ccc(CC2CCN(CC3CSC4(CCCCC4)S3)CC2)cc1 (configuration not stated),inactive
4,O=C(O)C(=O)O.O=C(O)C(=O)O.c1ccc(CN2CCN(CC3CSCS3)CC2)cc1 (configuration not stated),inactive

# Molecular target: T1, Glutamate NMDA receptor (Rattus norvegicus) (UniProt P35439+Q00959+Q00960+Q00961+Q62645+Q8VHN2+Q9R1M7)
# Experiment: Negative allosteric modulator of NMDA receptor assessed as NMDA-induced current in Sprague-Dawley rat Primary cortical neuron at 10 uM by whole cell patch clamp method relative to control
# Assay type: cell-based
# Settings: Cortical neurone
# Procedure, shortened: (§1)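 Whole-cell patch clamp on cortical neurons in primary culture. Currents are evoked by NMDA 100 μM plus glycine 1 μM, with the compound applied at increasing concentrations. The effect is expressed as % of the control current, mean ± SE of n cells.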
row,SMILES,inhibition [%]
1,O=C(O)C(=O)O.c1ccc(CN2CCN(CC3COC4(CCCCC4)O3)CC2)cc1 (configuration not stated),110

# Molecular target: Sigma non-opioid intracellular receptor 1 (Cavia porcellus, UniProt Q60492)
# Sequence (Q60492 whole entry): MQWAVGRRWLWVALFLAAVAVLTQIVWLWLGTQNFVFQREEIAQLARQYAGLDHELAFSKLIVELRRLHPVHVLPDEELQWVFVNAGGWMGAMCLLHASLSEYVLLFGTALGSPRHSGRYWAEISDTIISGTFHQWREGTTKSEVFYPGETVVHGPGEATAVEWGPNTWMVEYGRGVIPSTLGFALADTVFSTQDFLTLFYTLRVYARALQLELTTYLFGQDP
# Experiment: Displacement of [3H](+)-pentazocine from sigma 1 receptor in guinea pig brain cortex membranes after 150 mins by scintillation counting analysis
# Assay type: cell membranes
# Settings: not given
# Procedure, shortened: (§2)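 S1R labelled selectively with [3H]-(+)pentazocine in a radioligand displacement assay. Affinity is expressed as inhibition constant (Ki).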
row,SMILES,Ki [nM]
1,O=C(O)C(=O)O.c1ccc(CN2CCN(CC3CSC4(CCCCC4)O3)CC2)cc1 (configuration not stated),1.3
2,O=C(O)C(=O)O.c1ccc(CC2CCN(CC3CSC4(CCCCC4)S3)CC2)cc1 (configuration not stated),12

# Tested on: SH-SY5Y
# Experiment: Neuroprotective activity against rotenone-induced cell death in human SH-SY5Y cells at 1 uM incubated for 24 hrs by MTT assay
# Assay type: functional, cell-based
# Settings: not given
# Procedure, shortened: (§3)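 Rotenone 25 μM is the toxic insult to SH-SY5Y cells, with test compound at 1.0 or 5.0 μM. Protection is reported as % cell viability, mean ± SD of three independent experiments.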
row,SMILES,Activity
1,O=C(O)C(=O)O.c1ccc(CN2CCN(CC3CSC4(CCCCC4)O3)CC2)cc1 (configuration not stated),Active
2,O=C(O)C(=O)O.c1ccc(CN2CCN(CC3COC4(CCCCC4)O3)CC2)cc1 (configuration not stated),Active
3,O=C(O)C(=O)O.c1ccc(CC2CCN(CC3CSC4(CCCCC4)S3)CC2)cc1 (configuration not stated),Active
4,O=C(O)C(=O)O.O=C(O)C(=O)O.c1ccc(CN2CCN(CC3CSCS3)CC2)cc1 (configuration not stated),Active

# Organism: Cavia porcellus
# Experiment: Selectivity index, ratio of Ki for sigma 1 receptor in guinea pig brain cortex membranes to Ki for sigma 2 receptor in guinea pig brain cortex membranes
# Assay type: cell membranes
# Settings: not given
row,SMILES,Ratio Ki
1,O=C(O)C(=O)O.c1ccc(CN2CCN(CC3CSC4(CCCCC4)O3)CC2)cc1 (configuration not stated),72
2,O=C(O)C(=O)O.c1ccc(CN2CCN(CC3COC4(CCCCC4)O3)CC2)cc1 (configuration not stated),47

# Tested on: SH-SY5Y
# Experiment: Neuroprotective activity against NMDA-induced cell death in human SH-SY5Y cells at 0.1 uM in presence of PB212 incubated for 24 hrs by MTT assay
# Assay type: functional, cell-based
# Settings: not given
# Procedure, shortened: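 SH-SY5Y cells are exposed to NMDA 250 μM together with compound at 0.1 μM. This is done with and without the S1R antagonist PB212 (5 μM). Data are % cell viability, mean ± SD of three independent experiments.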
row,SMILES,Activity
1,O=C(O)C(=O)O.O=C(O)C(=O)O.c1ccc(CN2CCN(CC3CSCS3)CC2)cc1 (configuration not stated),inactive

# Tested on: SH-SY5Y
# Experiment: Neuroprotective activity against NMDA-induced cell death in human SH-SY5Y cells at 0.5 to 1 uM incubated for 24 hrs by MTT assay relative to control
# Assay type: functional
# Settings: not given
row,SMILES,Activity
1,O=C(O)C(=O)O.c1ccc(CN2CCN(CC3CSC4(CCCCC4)O3)CC2)cc1 (configuration not stated),72 - 75%
2,O=C(O)C(=O)O.c1ccc(CC2CCN(CC3CSCS3)CC2)cc1 (configuration not stated),72 - 75%

# Molecular target: Sigma intracellular receptor 2 (Homo sapiens, UniProt Q5BJF2)
# Sequence (Q5BJF2 whole entry): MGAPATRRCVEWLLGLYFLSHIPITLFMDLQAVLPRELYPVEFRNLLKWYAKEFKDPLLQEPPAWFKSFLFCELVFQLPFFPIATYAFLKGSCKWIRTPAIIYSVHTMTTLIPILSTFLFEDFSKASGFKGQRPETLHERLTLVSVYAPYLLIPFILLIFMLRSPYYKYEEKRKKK
# Experiment: Displacement of [3H]-ditolylguanidine from human Sigma 2 receptor by radioligand displacement assay
# Settings: not given
# Procedure, shortened: (§4)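 Radioligand displacement with [3H]-ditolylguanidine as the S2R label. Cold (+)-pentazocine is included to mask S1R sites. Results are reported as Ki.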
row,SMILES,Ki [nM]
1,c1ccc(CC2CCN(C[C@@H]3CS[C@@]4(CCCCc5ccccc54)S3)CC2)cc1,107
2,c1ccc(CC2CCN(C[C@@H]3CS[C@]4(CCc5ccccc54)S3)CC2)cc1,30
3,c1ccc(CC2CCN(CC3CSC4(CCCC4)S3)CC2)cc1 (configuration not stated),3
4,c1ccc(CC2CCN(C[C@H]3CS[C@]4(CCc5ccccc54)S3)CC2)cc1,65
5,c1ccc(CC2CCN(C[C@@H]3CS[C@@]4(CCCc5ccccc54)S3)CC2)cc1,87
6,c1ccc(CC2CCN(C[C@H]3CS[C@@]4(CCCCc5ccccc54)S3)CC2)cc1,158
7,c1ccc(CC2CCN(C[C@@H]3CS[C@]4(CCCc5ccccc54)S3)CC2)cc1,93
8,CC1(C)SCC(CN2CCN(Cc3ccccc3)CC2)S1 (configuration not stated),3.3
9,c1ccc(CC2CCN(CC3CSC4(CCCCCC4)S3)CC2)cc1 (configuration not stated),8.1
10,CC1(C)OCC(CN2CCC(Cc3ccccc3)CC2)O1 (configuration not stated),6.2
11,c1ccc(CC2CCN(CC3CSC4(S3)c3ccccc3-c3ccccc34)CC2)cc1 (configuration not stated),71
12,CC1(C)OCC(CN2CCN(Cc3ccccc3)CC2)O1 (configuration not stated),182
13,O=C(O)C(=O)O.c1ccc(CC2CCN(CC3CSCS3)CC2)cc1 (configuration not stated),12
14,O=C(O)C(=O)O.O=C(O)C(=O)O.c1ccc(CN2CCN(CC3CSCS3)CC2)cc1 (configuration not stated),90
15,C[C@]1(c2ccccc2)SC[C@@H](CN2CCC(Cc3ccccc3)CC2)S1,63
16,C[C@]1(c2ccccc2)SC[C@H](CN2CCC(Cc3ccccc3)CC2)S1,85
17,CC1(C)SCC(CN2CCC(Cc3ccccc3)CC2)S1 (configuration not stated),0.59

# Tested on: SH-SY5Y
# Experiment: Neuroprotective activity against NMDA-induced cell death in human SH-SY5Y cells at 5 uM incubated for 24 hrs by MTT assay
# Assay type: functional, cell-based
# Settings: not given
# Procedure, shortened: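 SH-SY5Y neuroblastoma cells are incubated 24 h with NMDA 250 μM and compound at 0.1, 0.5, 1.0 or 5.0 μM. Memantine serves as positive control. Read-out is % cell viability, mean ± SD of three independent experiments.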
row,SMILES,Activity
1,O=C(O)C(=O)O.c1ccc(CN2CCN(CC3CSC4(CCCCC4)O3)CC2)cc1 (configuration not stated),inactive
2,CC12CC3CC(C)(C1)CC(N)(C3)C2,inactive
3,O=C(O)C(=O)O.c1ccc(CN2CCN(CC3COC4(CCCCC4)O3)CC2)cc1 (configuration not stated),inactive
4,O=C(O)C(=O)O.c1ccc(CC2CCN(CC3CSC4(CCCCC4)S3)CC2)cc1 (configuration not stated),inactive
5,O=C(O)C(=O)O.c1ccc(CC2CCN(CC3CSCS3)CC2)cc1 (configuration not stated),inactive
6,O=C(O)C(=O)O.O=C(O)C(=O)O.c1ccc(CN2CCN(CC3CSCS3)CC2)cc1 (configuration not stated),inactive

# Molecular target: T1, Glutamate NMDA receptor (Rattus norvegicus)
# Experiment: Negative allosteric modulator of NMDA receptor assessed as NMDA-induced current in Sprague-Dawley rat Primary cortical neuron at 0.1 uM by whole cell patch clamp method relative to control
# Assay type: cell-based
# Settings: Cortical neurone
# Procedure, shortened: as §1
row,SMILES,inhibition [%]
1,O=C(O)C(=O)O.c1ccc(CN2CCN(CC3COC4(CCCCC4)O3)CC2)cc1 (configuration not stated),34

# Tested on: SH-SY5Y
# Experiment: Neuroprotective activity against oligomycin-induced cell death in human SH-SY5Y cells at 5 uM incubated for 24 hrs by MTT assay relative to control
# Assay type: functional
# Settings: not given
# Procedure, shortened: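 SH-SY5Y cells were exposed to oligomycin (2.5 μM) as the toxic stimulus in the presence of test compound. Protection was scored as % cell viability.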
row,SMILES,Activity [%]
1,O=C(O)C(=O)O.c1ccc(CN2CCN(CC3CSC4(CCCCC4)O3)CC2)cc1 (configuration not stated),>60

# Molecular target: T1, Glutamate NMDA receptor (Rattus norvegicus)
# Experiment: Negative allosteric modulator of NMDA receptor assessed as NMDA-induced current in Sprague-Dawley rat Primary cortical neuron at 1 uM by whole cell patch clamp method relative to control
# Assay type: cell-based
# Settings: Cortical neurone
# Procedure, shortened: as §1
row,SMILES,inhibition [%]
1,O=C(O)C(=O)O.c1ccc(CN2CCN(CC3COC4(CCCCC4)O3)CC2)cc1 (configuration not stated),18

# Molecular target: Sigma non-opioid intracellular receptor 1 (Homo sapiens, UniProt Q99720)
# Sequence (Q99720 whole entry): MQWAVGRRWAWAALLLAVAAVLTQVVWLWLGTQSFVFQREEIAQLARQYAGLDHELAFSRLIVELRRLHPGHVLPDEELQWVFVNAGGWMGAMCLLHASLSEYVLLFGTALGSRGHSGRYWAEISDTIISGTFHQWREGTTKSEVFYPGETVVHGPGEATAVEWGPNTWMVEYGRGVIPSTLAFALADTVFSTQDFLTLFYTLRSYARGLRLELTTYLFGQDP
# Experiment: Displacement of [3H]-pentazocine from human Sigma 1 receptor by radioligand displacement assay
# Settings: not given
# Procedure, shortened: as §2
row,SMILES,Ki [nM]
1,c1ccc(CC2CCN(C[C@@H]3CS[C@@]4(CCCCc5ccccc54)S3)CC2)cc1,68
2,c1ccc(CC2CCN(C[C@@H]3CS[C@]4(CCc5ccccc54)S3)CC2)cc1,71
3,c1ccc(CC2CCN(CC3CSC4(CCCC4)S3)CC2)cc1 (configuration not stated),4.2
4,c1ccc(CC2CCN(C[C@H]3CS[C@]4(CCc5ccccc54)S3)CC2)cc1,107
5,c1ccc(CC2CCN(C[C@@H]3CS[C@@]4(CCCc5ccccc54)S3)CC2)cc1,52
6,c1ccc(CC2CCN(C[C@H]3CS[C@@]4(CCCCc5ccccc54)S3)CC2)cc1,195
7,c1ccc(CC2CCN(C[C@@H]3CS[C@]4(CCCc5ccccc54)S3)CC2)cc1,129
8,CC1(C)SCC(CN2CCN(Cc3ccccc3)CC2)S1 (configuration not stated),0.6
9,c1ccc(CC2CCN(CC3CSC4(CCCCCC4)S3)CC2)cc1 (configuration not stated),1.7
10,CC1(C)OCC(CN2CCC(Cc3ccccc3)CC2)O1 (configuration not stated),0.6
11,c1ccc(CC2CCN(CC3CSC4(S3)c3ccccc3-c3ccccc34)CC2)cc1 (configuration not stated),54
12,CC1(C)OCC(CN2CCN(Cc3ccccc3)CC2)O1 (configuration not stated),5.4
13,O=C(O)C(=O)O.c1ccc(CC2CCN(CC3CSCS3)CC2)cc1 (configuration not stated),0.5
14,O=C(O)C(=O)O.O=C(O)C(=O)O.c1ccc(CN2CCN(CC3CSCS3)CC2)cc1 (configuration not stated),2.1
15,C[C@]1(c2ccccc2)SC[C@@H](CN2CCC(Cc3ccccc3)CC2)S1,76
16,C[C@]1(c2ccccc2)SC[C@H](CN2CCC(Cc3ccccc3)CC2)S1,68
17,CC1(C)SCC(CN2CCC(Cc3ccccc3)CC2)S1 (configuration not stated),2

# Molecular target: not listed separately
# Experiment: Displacement of [3H][…]-DTG from sigma 2 receptor in guinea pig brain cortex membranes after 150 mins by liquid scintillation counter method
# Assay type: cell membranes, Cavia porcellus
# Settings: not given
# Procedure, shortened: as §4
row,SMILES,Ki [nM]
1,O=C(O)C(=O)O.c1ccc(CN2CCN(CC3CSC4(CCCCC4)O3)CC2)cc1 (configuration not stated),91
2,O=C(O)C(=O)O.c1ccc(CN2CCN(CC3COC4(CCCCC4)O3)CC2)cc1 (configuration not stated),35
3,O=C(O)C(=O)O.c1ccc(CC2CCN(CC3CSC4(CCCCC4)S3)CC2)cc1 (configuration not stated),5

# Tested on: SH-SY5Y
# Experiment: Neuroprotective activity against rotenone-induced cell death in human SH-SY5Y cells at 5 uM incubated for 24 hrs by MTT assay
# Assay type: functional, cell-based
# Settings: not given
# Procedure, shortened: as §3
row,SMILES,Activity
1,O=C(O)C(=O)O.c1ccc(CN2CCN(CC3CSC4(CCCCC4)O3)CC2)cc1 (configuration not stated),Active
2,O=C(O)C(=O)O.c1ccc(CN2CCN(CC3COC4(CCCCC4)O3)CC2)cc1 (configuration not stated),Active

# Reference: ChEMBL document CHEMBL4613319, “Novel Dithiolane-Based Ligands Combining Sigma and NMDA Receptor Interactions as Potential Neuroprotective Agents” (ACS Med Chem Lett, 2020)
